{"source": "ChEMBL document CHEMBL4043073", "about": "“Boronic Acid Modifications Enhance the Anti-Influenza A Virus Activities of Novel Quindoline Derivatives” (J Med Chem, 2017)", "key": {"Influenza A virus [1]": {"system": "Influenza A virus", "assay": "Antiviral activity against Influenza A virus (A/swine/Minnesota/02719/2009(H3N2)) infected in MDCK cells assessed as virus yeild reduction preincubated with virus at 37 degC for 1 hr followed by viral infection for 1 hr measured after 3 days by crystal violet staining based plaque assay", "assay_type": "functional, cell-based", "in_short": "(§1)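 Plaque reduction: about 50–100 PFU/well of PR8, Cal09 or Minnesota preincubated with compound (0–10 μM) 1 h at 37 °C. Mixture then adsorbed to MDCK monolayers 1 h at 4 °C. Overlay was DMEM with 1.5% agarose, DEAE-dextran and 1 μg/mL TPCK-trypsin for 3 days at 37 °C. Glutaraldehyde fix, crystal violet stain, plaque count; IC50 derived; n = 4.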"}, "Influenza A virus [2]": {"system": "Influenza A virus", "assay": "Antiviral activity against Influenza A virus (A/Puerto Rico/8/34(H1N1)) infected in MDCK cells assessed as virus yeild reduction at 10 uM treated post 1 hr of viral adsorption measured at 24 hrs post infection by crystal violet staining based plaque assay", "assay_type": "functional, cell-based", "conditions": "A/Puerto Rico/8/1934(H1N1)", "in_short": "(§2)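 Time-of-addition on MDCK cells, PR8 MOI 1.0, 10 μM compound. Three arms: cells pretreated before infection; compound present during adsorption 1 h at 4 °C; or compound added after removal of unadsorbed virus. Virus yield at 24 h p.i. by plaque assay; n = 3.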"}, "Influenza A virus [3]": {"system": "Influenza A virus", "assay": "Antiviral activity against Influenza A virus H3N2 strain (A/swine/Minnesota/02719/2009) infected in MDCK cells assessed as reduction in viral HA titer by measuring reduction in chicken RBC […] after 24 hrs by hemagglutination test", "assay_type": "functional, cell-based", "in_short": "(§3)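 MDCK cells infected at MOI 3.0 (single-cycle) with PR8, Cal09 or swine H3N2 Minnesota, then treated with compound for 24 h. Supernatant HA titers were read by 2-fold serial dilution with an equal volume of 1% chicken RBCs, 60 min at 4 °C. Expressed as percent of untreated-cell HA titer; IC50 derived; n = 4.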"}, "Influenza A virus [4]": {"system": "Influenza A virus", "assay": "Antiviral activity against Influenza A virus (A/Puerto Rico/8/34(H1N1)) infected in MDCK cells assessed as reduction in virus-induced cytopathic effect after 48 hrs by crystal violet staining based assay", "assay_type": "functional, cell-based", "conditions": "A/Puerto Rico/8/1934(H1N1)", "in_short": "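MDCK cells infected with PR8 at MOI 0.1; compounds added in triplicate after inoculum removal. After 48 h cells were fixed with 4% formaldehyde and stained with 0.1% crystal violet. Dye was methanol-solubilised and read at 570 nm; IC50 was the concentration halving CPE.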"}, "Vero": {"system": "Vero", "assay": "Inhibition of Influenza A virus (A/Puerto Rico/8/34(H1N1)) hemagglutinin expressed in African green monkey Vero cells assessed as reduction in acid-induced syncytium formation preincubated at pH 7 for 15 mins followed by incubation at pH 5 for 10 mins measured after 2 hrs by Hema3Stat Pak-staining based microscopic analysis", "assay_type": "cell-based", "conditions": "Influenza A virus (A/Puerto Rico/8/1934(H1N1))", "in_short": "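Vero cells transfected with PR8 HA plasmid. At 16 h HA was cleaved with 5 μg/mL TPCK-trypsin for 15 min at 37 °C. Cells were preincubated with compound 15 min at 37 °C, then held at pH 5.0 with compound for 10 min at 37 °C. After rinsing, cells were kept 2 h in 10% FBS medium, stained with Hema3Stat Pak and examined for syncytia by microscopy.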"}, "Influenza A virus [5]": {"system": "Influenza A virus", "assay": "Antiviral activity against Influenza A virus (A/Puerto Rico/8/34(H1N1)) infected in MDCK cells assessed as virus yeild reduction at 10 uM treated during viral adsorption for 1 hr measured at 24 hrs post infection by crystal violet staining based plaque assay", "assay_type": "functional, cell-based", "conditions": "A/Puerto Rico/8/1934(H1N1)", "in_short": "as §2"}, "[6]": {"assay": "Antiviral activity against Influenza A virus (A/California/04/2009(H1N1)) infected in MDCK cells assessed as virus yeild reduction preincubated with virus at 37 degC for 1 hr followed by viral infection for 1 hr measured after 3 days by crystal violet staining based plaque assay", "assay_type": "functional, cell-based", "in_short": "as §1"}, "Influenza A virus [7]": {"system": "Influenza A virus", "assay": "Antiviral activity against Influenza A virus (A/Puerto Rico/8/34(H1N1)) infected in A549 cells assessed as reduction in localization of viral NP protein in nucleus at 10 uM preincubated with virus at 37 degC for 1 hr followed by viral adsorption at 4 degC for 1 hr and subsequent infection in A549 cells measured at 2 to 4 hrs post infection by FITC-staining based immunofluorescence microscopic method", "assay_type": "functional, cell-based", "conditions": "A/Puerto Rico/8/1934(H1N1)", "in_short": "(§4)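 PR8 (MOI 1.0) pretreated with 10 μM compound 1 h at 37 °C, adsorbed 1 h at 4 °C, then A549 cells were kept in infecting medium with 10 μM compound. Fixed with 4% paraformaldehyde at 2 or 4 h p.i., permeabilised with Triton X-100 and blocked. Anti-NP plus FITC secondary, confocal imaging; nuclear NP intensity per unit area quantified (n = 30 images).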"}, "Influenza A virus [8]": {"system": "Influenza A virus", "assay": "Antiviral activity against Influenza A virus (A/Puerto Rico/8/34(H1N1)) infected in Kunming mouse assessed as intact columnar epithelium in bronchiole without inflammatory cell infiltration at 10 mg/kg/day, po qd for 4 days by hematoxylin and eosin staining based assay", "assay_type": "functional, organism-based", "conditions": "A/Puerto Rico/8/1934(H1N1)"}, "Influenza A virus [9]": {"system": "Influenza A virus", "assay": "Antiviral activity against Influenza A virus (A/Puerto Rico/8/34(H1N1)) infected in MDCK cells assessed as reduction in viral HA titer by measuring reduction in chicken RBC […] after 24 hrs by hemagglutination test", "assay_type": "functional, cell-based", "conditions": "A/Puerto Rico/8/1934(H1N1)", "in_short": "as §3"}, "Influenza A virus [10]": {"system": "Influenza A virus", "assay": "Antiviral activity against Influenza A virus (A/Puerto Rico/8/34(H1N1)) infected in MDCK cells assessed as virus yeild reduction at 10 uM preincubated with virus for 1 hr followed by viral infection for 1 hr measured at 24 hrs post infection by crystal violet staining based plaque assay", "assay_type": "functional, cell-based", "conditions": "A/Puerto Rico/8/1934(H1N1)", "in_short": "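PR8 (MOI 1.0) preincubated with compound (2.5–10 μM) 1 h at 37 °C, then used to infect MDCK cells. After adsorption, medium with the same compound concentration was added. At 24 h p.i. supernatant virus titer was measured by plaque assay; n = 3.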"}, "NCI-H1299": {"system": "NCI-H1299", "assay": "Cytotoxicity against human H1299 cells at 20 uM after 48 hrs by resazurin based fluorescence method", "assay_type": "cell-based", "conditions": "nci-h1299, 48 h", "in_short": "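Confluent MDCK, A549 or H1299 cells exposed in triplicate to compound for 48 h at 37 °C (A549/H1299 at 20 μM). Resazurin added to 0.2 mg/mL final for 16 h. Fluorescence read at ex 544 / em 595 nm; viability as % of untreated.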"}, "Influenza A virus [11]": {"system": "Influenza A virus", "assay": "Antiviral activity against Influenza A virus (A/Puerto Rico/8/34(H1N1)) infected in A549 cells assessed as reduction in nuclear import of viral RNP by measuring colocalization with viral NP in cytoplasm at 10 uM preincubated with virus at 37 degC for 1 hr followed by viral adsorption at 4 degC for 1 hr and subsequent infection in A549 cells measured at 2 to 4 hrs post infection by confocal microscopic method", "assay_type": "functional, cell-based", "conditions": "A/Puerto Rico/8/1934(H1N1)", "in_short": "as §4"}, "Canis lupus familiaris [12]": {"species": "Canis lupus familiaris", "assay": "Inhibition of NFkappaB activation-mediated viral endocytosis in MDCK cells infected with Influenza A virus (A/Puerto Rico/8/34(H1N1)) assessed as Akt phosphorylation level at 10 uM preincubated with virus for 1 hr followed by viral infection measured after 4 hrs by Western blot method relative to control (reference value: 1.4)", "assay_type": "cell-based", "in_short": "(§5)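 PR8 (MOI 1.0) pretreated with compound 1 h at 37 °C, then MDCK cells were kept in infecting medium with 5 or 10 μM for 4 h; ribavirin 50 μg/mL as comparator. Lysates were immunoblotted for phospho-ERK1/2, p38, NF-κB or Akt, with β-actin/GAPDH loading controls and AP/NBT-BCIP detection. Densitometry was normalised to uninfected cells (= 1.0); n = 3.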"}, "Canis lupus familiaris [13]": {"species": "Canis lupus familiaris", "assay": "(§6) Inhibition of MAPK signaling-mediated nuclear import of viral RNP in MDCK cells infected with Influenza A virus (A/Puerto Rico/8/34(H1N1)) assessed as ERK1/2 phosphorylation at 10 uM preincubated with virus for 1 hr followed by viral infection after 4 hrs by Western blot method relative to control (reference value: 1.4)", "assay_type": "cell-based", "in_short": "as §5"}, "Canis lupus familiaris [14]": {"species": "Canis lupus familiaris", "assay": "as §6, with “5” for “10”", "assay_type": "cell-based", "in_short": "as §5"}}, "note": "The source made the active and inactive calls. No cut-off for these calls is given here."}
{"smiles": "O=C(Nc1ccccc1Nc1c2ccccc2nc2c1[nH]c1ccccc12)c1cccc(B(O)O)c1", "values": [{"measurement": "IC50", "setting": "Influenza A virus [1]", "result": 2300, "unit": "nM"}, {"measurement": "Activity", "setting": "Influenza A virus [2]", "result": "inactive"}, {"measurement": "Activity", "setting": "Influenza A virus [3]", "result": "Dose-dependent effect"}, {"measurement": "IC50", "setting": "Influenza A virus [3]", "result": 3000, "unit": "nM"}, {"measurement": "IC50", "setting": "Influenza A virus [4]", "result": 5100, "unit": "nM"}, {"measurement": "inhibition", "setting": "Vero", "result": "inactive"}, {"measurement": "Activity", "setting": "Influenza A virus [5]", "result": "Active"}, {"measurement": "IC50", "setting": "[6]", "result": 3700, "unit": "nM"}, {"measurement": "Activity", "setting": "Influenza A virus [7]", "result": "Active"}, {"measurement": "Activity", "setting": "Influenza A virus [8]", "result": "Active"}, {"measurement": "Activity", "setting": "Influenza A virus [9]", "result": "Dose-dependent effect"}, {"measurement": "IC50", "setting": "Influenza A virus [9]", "result": 2500, "unit": "nM"}, {"measurement": "Activity", "setting": "Influenza A virus [10]", "result": "Active"}, {"measurement": "Activity", "setting": "NCI-H1299", "result": "Non-Toxic"}, {"measurement": "Activity", "setting": "Influenza A virus [11]", "result": "Active"}, {"measurement": "fold change (FC)", "setting": "Canis lupus familiaris [12]", "result": 0.8}, {"measurement": "fold change (FC)", "setting": "Canis lupus familiaris [13]", "result": 0.6}, {"measurement": "fold change (FC)", "setting": "Canis lupus familiaris [14]", "result": 0.7}]}
